Measured values taken from ChEMBL document CHEMBL1124236, “Homoallylic amines related to zimeldine. A comparative study on neuronal serotonin and norepinephrine reuptake based on conformational analysis” (J Med Chem, 1988).
pIC50: −log10 of the molar value.

What was measured:
[1] = Selectivity expressed as ratio between NE and 5-HT uptake inhibition in rat synaptosomes; format: functional, subcellular; conditions: Brain
[2] = Selectivity expressed as ratio between NE and 5-HT uptake inhibition in mouse brain slices; format: functional
[3] = organism: Rattus norvegicus; assay: In vitro inhibition of the accumulation of (-)-[3H]Norepinephrine in synaptosomes from the rat brain cortex; format: functional
[4] = organism: Mus musculus; assay: In vitro inhibition of the accumulation of (-)-[3H]Norepinephrine in slices from the middle part of the mouse brain.; format: functional
[5] = tested on: Mus musculus; assay: Ex vivo inhibition of the accumulation of (-)-[3H]Norepinephrine in slices from the middle part of the mouse brain. (i.p.); format: functional; conditions: ip
How it was run: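 Compound given i.p.; mice killed 60 min later. Brain slices (about 1 mm) preincubated 5 min at 37 °C in Krebs-Henseleit buffer with 1 × 10^-4 M pargyline, glucose, ascorbate and EDTA under 6.5% CO2/O2. Then 5 min with 1 × 10^-7 M [3H]NE plus 1 × 10^-7 M [14C]-5-HT, counted by double labelling. Active uptake is the cocaine-sensitive (5 × 10^-4 M) part. 3–4 doses, 4 mice/dose; ED50 from semilog plots.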

Structure (SMILES) | pIC50 [3] | pIC50 [4] | Ratio [1] | Ratio [2] | ED50 [5] [µmol/kg]
CNCCC=C1c2ccccc2CCc2ccccc21 [NORTRIPTYLINE] | 8.15 | 6.30 | 0.0035 | 0.075 | 67
CNC/C=C(\c1ccc(Br)cc1)c1cccnc1 [NORZIMELIDINE] | 8.34 | – | 0.058 | – | 25
CNCC/C=C(/c1ccc(Br)cc1)c1cccnc1 | 5.18 | < 4.60 | 28 | >50 | > 98
CN(C)CC/C=C(\c1ccc(Br)cc1)c1cccnc1 | 5.85 | 5.11 | 0.54 | 1.1 | 95
CN(C)C/C=C(\c1ccc(Br)cc1)c1cccnc1 | 6.82 | – | 0.68 | – | 25
CN(C)CCC=C1c2ccccc2CCc2ccccc21 [AMITRIPTYLINE] | 7.21 | 5.27 | 0.19 | 1.9 | 114
CNCC/C=C(\c1ccc(Br)cc1)c1cccnc1 | 6.00 | 6.60 | 0.71 | 2.1 | 98

Second part, led by results:

pIC50 [3] | pIC50 [4] | Structure (SMILES) | Ratio [1] | Ratio [2] | ED50 [5] [µmol/kg]
4.65 | < 4.62 | CN(C)CC/C=C(/c1ccc(Br)cc1)c1cccnc1 | 45 | >27 | > 95
6.62 | – | CNC/C=C(/c1ccc(Br)cc1)c1cccnc1 [NOMELIDINE] | 6.3 | – | > 102
5.49 | – | CN(C)C/C=C(/c1ccc(Br)cc1)c1cccnc1 [ZIMELDINE] | 32 | – | > 98
